Results on twelve compounds are retold here after paper PMC3206604 (Journal of natural products, 2011).

For assay [1], the target named is human 20S proteasome (Homo sapiens, UniProt P28074). As to the kind of experiment: Proteasome inhibition assay. The conditions noted are these: for proteasome ED50 / IC50: Table 3, results expressed as ED50; for IC50: read-out: proteasome ED50. It counts as biochemical.
Assay [2] concerns HT-29 human colon cancer cells. Put plainly: Mitochondrial transmembrane potential. It counts as cell-based. The conditions noted are these: HT-29 cells; for MTP ED50: reduction of mitochondrial transmembrane potential (ΔΨm). A digest of the protocol: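 ΔΨm detected with a JC-1 mitochondrial membrane potential kit, following a previously established protocol. A positive control was run alongside the test compounds. Values were reported as ED50.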

Assay [3] deals with human colon cancer cells (HT-29). Put plainly: Cytotoxicity assay. The class given is cell-based. The note with it: HT-29 cells, standard protocol.
In assay [4] the test system is human 20S proteasome. Put plainly: Proteasome inhibition assay. The class given is biochemical. The conditions noted are these: Table 3, results expressed as ED50.

Consider pipercallosine [compound 11], for which, at human 20S proteasome [1], the “proteasome ED50” value was above 20 µM. The “MTP ED50” value in assay [2] stood at 4.6 µM.
Turning to `O=C1C[C@@H](c2ccccc2)Oc2cc(O)c(Cc3ccccc3O)c(O)c21` [compound 5, isochamanetin], at human 20S proteasome [1], the IC50 was above 20000 nM. In assay [2], the “MTP ED50” value came out at 7.7 µM.
Regarding 7-methoxydichamanetin [compound 8], the “proteasome ED50” value on human 20S proteasome [1] came to 3.45 ± 0.18 µM. Also, the “MTP ED50” value in assay [2] was found to be 1.6 µM.
With `O=C1C[C@@H](c2ccccc2)Oc2c(Cc3cc(Cc4cc(Cc5ccccc5O)ccc4O)ccc3O)c(O)c(Cc3ccccc3O)c(O)c21` [compound 1, (2S)-5,7-dihydroxy-8-(2″-hydroxy-5″-(2′‴-hydroxy-5′‴-(2″‴-hydroxybenzyl)benzyl)benzyl)-6-(2‴-hydroxybenzyl)-flavanone], at human 20S proteasome [1], the “proteasome ED50” value is above 20 µM. Also, in assay [2], the “MTP ED50” value is 3.7 µM.
Turning to `CC(=O)O[C@H]1C(=O)[C@@]2(C)[C@H]([C@H](OC(=O)c3ccccc3)[C@]3(O)C[C@H](OC(=O)[C@H](O)[C@@H](NC(=O)c4ccccc4)c4ccccc4)C(C)=C1C3(C)C)[C@]1(OC(C)=O)CO[C@@H]1C[C@@H]2O` [Paclitaxel], the “cytotoxicity ED50” value in assay [3] came to 6 nM.
For the compound `O=C1C[C@@H](c2ccccc2)Oc2c(Cc3cc(Cc4ccccc4O)ccc3O)c(O)c(Cc3cc(Cc4cc(Cc5ccccc5O)ccc4O)ccc3O)c(O)c21` [compound 4, (2S)-5,7-dihydroxy-6-(2‴-hydroxy-5‴-(2″‴-hydroxy-5″‴-(2‴‴-hydroxybenzyl)benzyl)benzyl)-8-(2″-hydroxy-5′‴-(2′‴-hydroxybenzyl)benzyl)-flavanone], the “proteasome ED50” value on human 20S proteasome [1] is above 20 µM. For the same compound, in assay [2], the “MTP ED50” value amounted to 3.9 µM.
`O=C1C[C@@H](c2ccccc2)Oc2c(Cc3ccccc3O)c(O)c(Cc3ccccc3O)c(O)c21` [compound 7, dichamanetin]: the “inhibitory effect in proteasome assay” value against human 20S proteasome [1] (human 20S proteasome bioassay) was “did not show any inhibitory effect”. For the same compound, the “proteasome ED50” value with human 20S proteasome [4] is above 20 µM. For the same compound, in assay [2], the “MTP ED50” value turned out to be 3.6 µM.
As to “5″-(2′‴-hydroxybenzyl)uvarinol [compound 9]”, the “proteasome ED50” value at human 20S proteasome [1] is above 20 µM. Further, the “MTP ED50” value in assay [2] came out at 2.3 µM.
For 7-methoxychamanetin [compound 6], in that order: above 20 µM and 13.6 µM.
In the case of `O=C1C[C@@H](c2ccccc2)Oc2cc(O)cc(O)c21` [compound 10, pinocembrin], the IC50 at human 20S proteasome [1] was determined as 2870 ± 260 nM. In addition, the “MTP ED50 (text, printed in μg/mL)” value in assay [2] (called inactive) is above 20 µg/mL. Moreover, in assay [2], the “MTP ED50” value is above 20 µM.
Regarding “5,7-dihydroxy-6-(2‴-hydroxy-5‴-(2′‴-hydroxy-5′‴-(2″‴-hydroxy-5″‴-(2‴‴-hydroxybenzyl)benzyl)benzyl) benzyl)-8-(2″-hydroxybenzyl)-flavanone [compound 3]”, the “proteasome ED50” value at human 20S proteasome [1] is above 20 µM. Besides, the “MTP ED50” value in assay [2] came out at 2.5 µM.
Take `O=C1C[C@@H](c2ccccc2)Oc2c(Cc3ccccc3O)c(O)c(Cc3cc(Cc4cc(Cc5ccccc5O)ccc4O)ccc3O)c(O)c21` [compound 2, (2S)-5,7-dihydroxy-6-(2‴-hydroxy-5‴-(2′‴-hydroxy-5′‴-(2″‴-hydroxybenzyl)benzyl)benzyl)-8-(2″-hydroxybenzyl)-flavanone]: the “proteasome ED50” value on human 20S proteasome [1] is above 20 µM. The “MTP ED50” value in assay [2] was 6.8 µM.
